Sampled rows, rich in hits. Any-hit rate of the full collection: about 1.5%.
RanGTP-Impb inh: inhibitors of RanGTP-importin-beta interaction, primary screen, biochemical, FRET, CFP-Ran, YFP-importin-beta, homogeneous; Ran GTPase (GTP-bound) - importin-beta complex; cell-free CFP-Ran/YFP-importin-beta FRET ratio; inhibition, % (test concentration not listed); hit rate 1.1% among 300,000; AID 2216, 2009;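 active means more than half of the replicate wells show a fall in the fluorescence ratio signal beyond about 16%, limit read from the data, passing the limit was not always enough; inconclusive means exactly half of the replicate wells pass the set limit; inactive means fewer than half of replicates pass the limit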;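 further: 0% = DMSO wells and 100% = Ran loaded with GDP instead of GTP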
Runt-SMMHC FRET: inhibitors of RUNX1 Runt–CBFb-SMMHC binding, primary screen, biochemical, FRET, Cerulean-Runt, Venus-CBFb-SMMHC, uHTS; Cerulean-Runt/Venus-CBFb-SMMHC FRET ratio 530/480, 1 h; Runt-related transcription factor 1 (Homo sapiens) + Core-binding factor subunit beta …; inhibition, % at 20 µM; hit rate 0.74% among 220,000;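 active means mean inhibition across duplicate retests at 20 µM reaching about 50%, limit read from the data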;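 further: 0% = DMSO wells and 100% = wells with excess untagged CBFb-SMMHC; inhibitors lower the FRET ratio by blocking Runt binding to CBFb-SMMHC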
Runt-CBFb FRET: inhibitors of RUNX1 Runt–CBFb binding, primary screen, biochemical, FRET, Cerulean-Runt, Venus-CBFb, uHTS; AID 1496, 2009; hit rate 0.46% among 220,000; Runt-related transcription factor 1 (Homo sapiens) + Core-binding factor subunit beta …; Cerulean-Runt/Venus-CBFb FRET ratio 530/480, 1 h; inhibition, % at 20 µM;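 active means inhibition over about 50% at 20 µM in the single-dose screen, limit read from the data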;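 further: 0% = DMSO wells and 100% = excess unlabeled CBFb competitor control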
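Doses: 20 µM compound in 1% DMSO | Material: Cerulean-labeled Runt domain protein | Amount: Each fluorescent fusion protein 100 nM | Schedule: Two 1 h room-temperature incubations shielded from light | Measured by: FRET fluorescence | Evaluation: Loss of energy transfer signal | Controls: Unlabeled CBFb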
Hck Nef HTS: inhibitors of Nef-activated human Hck kinase, primary screen, biochemical, Z-Lyte FRET, 384-well, Hck-YEEI. Tyrosine-protein kinase HCK (Homo sapiens), P08631. Recombinant Hck-YEEI plus Nef, Z-Lyte FRET kinase assay. inhibition, % at 20 µM. hit rate 0.68% among 220,000. AID 463187, 2010;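 active means Hck-Nef kinase inhibition above about 50%, limit read from the data; inactive means inhibition below that limit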;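 further: 0% = DMSO with Hck plus Nef and 100% = Hck alone without Nef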
Target sequence (P08631 whole entry, looked up): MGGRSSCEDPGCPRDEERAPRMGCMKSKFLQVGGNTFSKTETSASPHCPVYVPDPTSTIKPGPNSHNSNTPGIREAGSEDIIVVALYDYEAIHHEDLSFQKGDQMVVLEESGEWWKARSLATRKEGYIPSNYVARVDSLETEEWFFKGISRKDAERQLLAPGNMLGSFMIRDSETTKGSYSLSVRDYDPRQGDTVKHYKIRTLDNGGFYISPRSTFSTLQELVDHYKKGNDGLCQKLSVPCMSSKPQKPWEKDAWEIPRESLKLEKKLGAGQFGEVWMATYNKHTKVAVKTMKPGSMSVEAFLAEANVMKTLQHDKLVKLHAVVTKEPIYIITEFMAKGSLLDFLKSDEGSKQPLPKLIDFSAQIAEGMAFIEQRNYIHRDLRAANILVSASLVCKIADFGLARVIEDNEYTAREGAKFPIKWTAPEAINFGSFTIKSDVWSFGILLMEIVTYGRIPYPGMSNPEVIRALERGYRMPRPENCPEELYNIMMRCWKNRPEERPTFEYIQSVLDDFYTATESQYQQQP
CaV13 FRET inh: Disruptors of the CACNA1D IQ motif to Ca2+-dependent inactivation inhibitor domain association, primary screening, Förster resonance energy transfer in intact living …; AID 743397; inhibition, % at 12.3 µM; hit rate 0.098% among 340,000; HEK cells, CFP/YFP FRET ICDI-IQ, plate reader, 10 min; percent FRET-ratio fall versus neutral wells;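 active means mean replicate inhibition of at least 30% and at least 1% of replicates passing that level; inconclusive means only one of the two criteria is met; inactive means neither criterion is met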;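 further: 0% = median of the neutral control wells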
* hit, by the source's call; ? = inconclusive; . = not tested or not shown; + = active, no number; ! = a repeat was not active.

SMILES	RanGTP-Impb inh	Runt-SMMHC FRET	Runt-CBFb FRET	Hck Nef HTS	CaV13 FRET inh
COc1cc(/C=N/NS(=O)(=O)c2ccc(C)cc2)ccc1OCc1ccc(C(=O)O)cc1	-3	-1	-1	5	-5
O=C(Nc1nc2c(s1)CN(Cc1ccccc1)CC2)c1cccc(S(=O)(=O)N2CCc3ccccc32)c1	140*	-3	-6	5	-3
O=C(NC(=S)NNC(=O)c1cccs1)c1ccccc1	0	.	.	.	-6
Cc1[nH][nH]c(=O)c1N=Nc1ccc(F)cc1	7	.	.	.	-18
Cc1cccn2c(=O)c3cc(C#N)c(=NC(=O)c4ccncc4)n(CCCOC(C)C)c3nc12	140*	38	97*	32	.
COc1cccc(Cn2c3ccc(NC(=O)Cc4ccccc4C)cc3c(=O)n2C)c1	.	.	.	.	-5
O=C(CCC(=O)N1CCN(c2ccccc2F)CC1)c1ccc(Cl)s1	.	.	.	.	-3
N=c1c(C(=O)NC2CCCC2)cc2c(=O)n3ccccc3nc2n1C1CCCC1	182*	-21	11	122*	5
Cc1ccc(C(=O)N/N=C/c2ccc(N3CCOCC3)cc2)c(C)c1	0	0	0	18	-2
O=C(NCc1ccc(F)cc1)c1ccncc1	3	.	.	.	-19
Cc1ccc(C(=O)O)cc1NC(=O)c1cccs1	0	-7	-3	11	-4
Cc1ccc(NC(=O)CN2C(=O)S/C(=C\c3cccn3-c3cccc(C(=O)O)c3)C2=O)cc1C	-2	-15	6	50*	-31
CN1/C(=C\C=C(/C#N)C(=O)Nc2ccc(Cl)cc2)C(C)(C)c2ccccc21	28*	63	-1	-3	4
CC(C)(C)C(=O)CSc1nc2c(c(-c3cccs3)c1C#N)CCC2	62*	28	1	13	-8
O=C(Nc1cc(C(F)(F)F)ccc1F)C1CCC1	-2	2	0	6	-4
CN(C)c1cc(=O)n2c(n1)SCCC2	72*	-2	.	0	-5
Cc1ccc(S(=O)(=O)N2CCC(C(=O)NCCN3CCCCCC3)CC2)cc1	3	-3	-2	1	-3
CC(=O)c1c(N2CCN(Cc3ccccc3)CC2)nc(=S)n(-c2ccccc2)c1C	85*	98*	46	0	4
Cc1ccc(Oc2nc3ccccn3c(=O)c2/C=C(\C#N)C(=O)NC2CCS(=O)(=O)C2)cc1 (stereo unspecified)	29*	82*	73*	-3	16
C/C(=N/NC(=O)c1ccccc1)c1ccc(NC(=O)C(F)(F)F)cc1	31*	-1	0	-3	-5
COCCCNC(=O)/C(C#N)=C/c1c(N2CCN(C)CC2)nc2ccccn2c1=O	87*	.	.	.	-17
Cc1cccn2c(=O)c(/C=C(\C#N)C(=O)NC3CCS(=O)(=O)C3)c(N3CC(C)OC(C)C3)nc12 (stereo unspecified)	?	103*	12	3	3
COc1ccc2o/c(=N\O)c(C(=O)Nc3ccccc3OC)cc2c1	-50	.	19	7	.
O=c1cc(-c2ccccc2)[nH]n1-c1nc2ccccc2[nH]1	26*	17	12	1	-5
CCCn1c(=N)c(S(=O)(=O)c2ccc(F)cc2)cc2c(=O)n3cccc(C)c3nc21	144*	.	.	.	3
SMILES	RanGTP-Impb inh	Runt-SMMHC FRET	Runt-CBFb FRET	Hck Nef HTS	CaV13 FRET inh
CCCCc1cc(=O)oc2cc(OCC(=O)N(CC)CC)c(Cl)cc12	-2	-7	-7	3	-2
COc1ccc(NC2=C(C(C)=O)C(c3ccc(OC)c(OC)c3)C(C(C)=O)C(C)(O)C2)cc1 (stereo unspecified)	164*	-3	-1	15	-6
CCOC(=O)C1(Cc2cccc(OC)c2)CCN(Cc2cccc3cnccc23)CC1	86*	6	6	-10	-4
Oc1ccc(-c2nc3ccccn3c2NCc2ccc3c(c2)OCO3)cc1	.	-2	-3	4	.
COC(=O)C1=C(C)N(Cc2ccccc2C(F)(F)F)C(=NCc2cc(OC)c(OC)c(OC)c2)NC1c1ccccc1C(F)(F)F (stereo unspecified)	.	.	.	.	-10
CSc1ccc(Cn2c(C)c(C(=O)NCCC#N)sc2=O)cc1	.	.	.	.	34*
CCn1c(SCC(=O)Nc2cc(C)on2)nc2sc3c(c2c1=O)CCCC3	?	-7	1	53*	-7
O=S(=O)(c1cccc(Cl)c1Cl)N1CCN(C(=S)NCCCN2CCOCC2)CC1	25*	2	-1	21	6
CCn1c(N2CCN(C(=S)NC)CC2)nc2ccccc21	1	-2	.	1	-9
Cc1[nH]n(-c2ccccc2)c(=S)c1C=Nc1ccc([N+](=O)[O-])cc1	.	74*	-7	4	-1
Cc1ccc(C)c(NC(=O)c2cc3ccccn3n2)c1	-2	2	0	11	-5
Cc1ccc2[nH]c(=O)c(CN(CC3CCCO3)C(=O)c3ccco3)cc2c1 (stereo unspecified)	.	2	3	.	.
CC(C)=CC(=O)N1CCC(Oc2cccc(C(=O)NCc3ccccn3)c2)CC1	.	.	.	.	-6
CCCCCC(=O)N/N=C/c1ccc(N(C)C)cc1	-1	-1	3	4	-4
O=C1NN(c2ccccc2)C(=O)/C1=C\c1ccccc1	-9	.	.	.	-5
CC(C)n1c(=N)c(C(=O)NCCc2ccccc2)cc2c(=O)n3ccccc3nc21	174*	-21	11	138*	.
COCCNC(=S)NCc1ccc2[nH]c3c(c2c1)CCCC3	19*	-22	-9	13	-7
Cn1c(=O)[nH]c(=O)c2c1nc(SCCN1CCCCC1)n2Cc1ccccc1	10	-1	-1	0	-1
Cc1cc(=O)oc2c(CN(C)Cc3ccccc3)c(O)ccc12	6	82*	36	58*	-5
Cc1ccc(C2C3CN(C(C)C)CC=C3C(C#N)=C(N)C2(C#N)C#N)cc1 (stereo unspecified)	63*	63*	81*	.	-9
O=C(Nc1ccc2c(c1)OCCO2)C1CCCN(S(=O)(=O)c2cnc[nH]2)C1 (stereo unspecified)	143*	4	-1	14	?
Cc1nc2nc(-c3cccs3)cn2nc1C	57*	-105	-4	-8	.
Cc1noc(C)c1S(=O)(=O)N(CC(=O)N1CCCCCC1)c1ccc(C(C)C)cc1	3	0	-1	1	51*
CCCN(C)C1CN(Cc2cn(Cc3ccc(Cl)cc3)nn2)S(=O)(=O)C1 (stereo unspecified)	.	.	.	.	-9
CCOC(=O)c1c(NC(C)=O)sc2c(OCC(O)CN(CC)CC)c(Br)ccc12 (stereo unspecified)	-1	0	-1	20	-4
COCCCn1c(=NC(=O)c2ccncc2)c(C#N)cc2c(=O)n3cccc(C)c3nc21	68*	62*	48	14	-3
COc1ccc(Nc2nc(=O)c3cc([N+](=O)[O-])ccc3s2)cc1	-1	-1	2	48	-4
Cc1ccc(O)c(N=Cc2sc3ccccc3c2Cl)c1	4	-2	5	3	-3
COCCn1c(=N)c(C(=O)NCc2ccco2)cc2c(=O)n3ccccc3nc21	.	41	11	23	13
